Compounds with a hit are over-represented: about 5.1% of the library has one in this group of screens.
STAT3 activator – STAT3 signaling activation. 0.91% of 190,000 active. U3A cells, IL-6 STAT3-luciferase reporter, luminescence; 100% = signal with IL-6 EC80 alone. AID 871. activation (% of control), % at 5.6 µM;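 active = activation above the screen-wide mean of compound activation plus 3 SD, cut at about 130% in these data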;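 also: 0% = background luminescence of wells with medium and substrate only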
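Test system: human U3A cells carrying STAT3-luciferase construct; control set: IL-6-only wells as 100% reference; timing: compound pre-incubation 1 h before IL-6, then 6 h stimulation at 37 °C; also added: IL-6 stimulus at 33 ng/mL final; evaluation: % activation versus median of IL-6-stimulated wells; detection: reporter luminescence signal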
STAT1 inh – reduces IFN-gamma driven STAT1 reporter signal; NIH 3T3 STAT1-luciferase reporter, luminescence; inhibition, % at 5.5 µM; 0.35% of 200,000 active; AID 920;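 active = inhibition above a set limit, the mean inhibition across all tested compounds plus 3 SD, cut at about 34% in these data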;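 also: 0% = IFN-gamma with DMSO and 100% = IFN-gamma with 300 µM nifuroxazide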
NF-kB expr up – raises NF-kB expression in human neuronal cells. NF-kB reporter expression; stronger effect = higher value. fold change at 12.5 µM. 1.6% of 190,000 active; in the data active = fold change above about 3.3
APP 5'UTR act – activates APP 5'UTR luciferase reporter; 1% of 190,000 active; SH-SY5Y APP 5'UTR luciferase reporter, luminescence; zero percent = DMSO vehicle wells; activation, % at 2 µM; AID 1276;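 active = activation above a set limit, based on mean plus 3 SD of controls, cut at about 140% in these data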
STAT1 activator – activators of IFN-gamma induced STAT1 signaling. NIH 3T3 STAT1-luciferase reporter, luminescence; 100% = IFN-gamma alone, no compound. activation (% of control), % at 5.5 µM. 2.6% of 200,000 active. AID 932;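 active = activation above the screen-wide mean activation plus 3 SD, cut at about 130% in these data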;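 also: raw ratio to IFN-gamma control signal so 100% means no change and 0% no light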
STAT3 inh-1 – reduces IL-6 driven STAT3 reporter signal | U3A cells, IL-6 STAT3-luciferase reporter, luminescence; host cell line lacks STAT1 | inhibition, % at 5.5 µM | 0.89% of 190,000 active | AID 862;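 active = inhibition above the mean inhibition across all screened compounds plus 3 SD, cut at about 44% in these data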;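 also: 0% = DMSO only wells and 100% = 100 µM nifuroxazide control wells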
STAT3 inh-2 – STAT3 inhibition, confirmation assay. U3A cells, IL-6 STAT3 luciferase reporter, luminescence; cell line lacks STAT1. inhibition, % at 5.7 µM. AID 1265. 45% of 1,200 active. shares compounds with STAT3 inh-1;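 active = inhibition above the hit cutoff computed for the primary STAT3 screen, cut at about 44% in these data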;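 also: 0% = IL-6 plus DMSO and 100% = IL-6 plus nifuroxazide control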
NFkB inh STAT3ct – NF-kappaB inhibition in STAT3 inhibitor counter-screen; shares compounds with STAT3 inh-1; HEK293T NF-kB luciferase reporter, TNF-alpha induced; inhibition, % at 5.7 µM; 36% of 1,200 active;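 active = inhibition above the mean of solvent-only control wells plus 3 SD, cutoff set per campaign, cut at about 13% in these data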;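 also: 0% = TNF-alpha with DMSO and 100% = TNF-alpha with MG high control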
STAT1 inh 2 – counter-screen for STAT3 inhibitors: STAT1 inhibition. shares compounds with STAT3 inh-1. inhibition, % at 5.7 µM. 27% of 1,200 active. AID 1317. NIH 3T3 STAT1-luciferase reporter, IFN-gamma induced, luminescence;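 active = inhibition above the mean plus 3 SD of solvent-only control wells, limit set per screening run, cut at about 16% in these data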;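 also: 0% = DMSO with IFN-gamma and 100% = nifuroxazide control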
Numbers without * were called inactive; . = no result shown.

SMILES	STAT3 activator	STAT1 inh	NF-kB expr up	APP 5'UTR act	STAT1 activator	STAT3 inh-1	STAT3 inh-2	NFkB inh STAT3ct	STAT1 inh 2
Cc1ccnc(NC(=O)/C=C/c2ccccc2Cl)c1	55	-23	8.7*	186*	121	55*	28	-9	-100
CCOC(=O)C1CCCN(c2ncnc3c2cnn3-c2cccc(C)c2)C1 (stereo not drawn)	73	-1	0.88	10	100	35	.	.	.
O=C(CCl)Nc1cc(-c2ccccc2)nn1-c1ccccc1	62	11	3	-4	90	48*	29	-7	-24
Cc1sc2ncnc(NCCc3ccc(S(N)(=O)=O)cc3)c2c1C	39	30	0.82	-8	72	74*	80*	29*	30*
COc1ccc(NC(=S)N2CCN(Cc3ccco3)CC2)c(OC)c1	106	-8	1.1	12	107	-9	.	.	.
Cc1nc2ccc(NC(=O)c3cccs3)cc2c(=O)n1Cc1ccc(Cl)cc1	60	2	0.51	-19	97	51*	43	6	-6
O=C(NC1CC1)c1cc2c(s1)-c1ccccc1OC2	46	-22	1.9	75	120	71*	63*	-7	-42
NC(N)=Nc1nc2cc([N+](=O)[O-])ccc2o1	96	-10	1.3	10	107	10	.	.	.
COc1ccc(CN(C)C(C)C(=O)Nc2ccc(S(=O)(=O)N3CCCC3)cc2)c(OC)c1OC (stereo not drawn)	64	26	0.78	14	75	45*	32	3	18*
Cc1ccnc(NC(=O)c2ccc3c(c2)OCO3)c1	51	24	4.2*	206*	76	59*	22	-14	-29
O=C(CCCN1C(=O)S/C(=C\c2ccccc2)C1=O)NNC(=O)c1ccccc1O	48	24	0.95	-63	76	64*	56*	35*	4
Cc1cccc(-n2ncc(C#N)c2N)c1	101	-6	1.1	7	105	2	.	.	.
O=[N+]([O-])c1ccccc1NC(=S)N/N=C/c1ccc(O)c(O)c1	44	-56	.	150*	148*	68*	48*	-9	-47
COc1ccc(S(=O)(=O)N2Cc3ccccc3CC2C(=O)Nc2ccc3c(c2)OCO3)cc1 (stereo not drawn)	110	-7	1.2	21	106	-8	.	.	.
N/C(=N\OC(=O)CCC1CCCC1)c1cccc([N+](=O)[O-])c1	105	1	1.2	9	99	0	.	.	.
CC(=O)NCCc1cc2ccc(C)c(C)c2[nH]c1=O	104	-2	1.1	-5	103	-5	.	.	.
CCOC(=O)CN1C(=O)C2(OCCCO2)c2ccccc21	106	-5	1.7	14	104	-5	.	.	.
CN(C)c1oc(-c2ccccc2F)nc1C#N	87	-4	0.95	18	104	21	.	.	.
Nc1ccc(C(=O)Nc2nc3ccccc3s2)cc1	62	-28	3.9*	160*	125	51*	2	-40	-173
Cc1cc(N=NC(=O)c2ccccc2)ccc1O	56	24	1.1	10	77	55*	5	1	4
COc1cc([N+](=O)[O-])ccc1NC(=O)CCCOc1cc(C)ccc1C	104	-1	0.97	17	100	-11	.	.	.
COc1ccc(NC(=O)c2ccccc2[N+](=O)[O-])cc1	96	-6	1.2	9	106	8	.	.	.
O=C(Nc1ccc(S(=O)(=O)Nc2ccccc2)cc1)c1ccc(CN2CCOCC2)cc1	31	21	0.75	8	78	84*	78*	28*	5
N#Cc1cc2c(nc1SC1CC(=O)N(c3ccccc3)C1=O)CCC2 (stereo not drawn)	48	26	0.5	-27	75	64*	27	41*	-41
